One block for each molecule: values may come before it. Activity calls are given as the source filed them. No cut-off for these calls is given here.
Tests used:
[1] = target: T1, Mast/stem cell growth factor receptor Kit (Homo sapiens, UniProt P10721); experiment: Inhibition of c-KIT autophosphorylation at Y823 in human GIST882 cells at 0.01 to 3 uM measured after 2 hrs by immunoblotting; assay type: cell-based
Method in brief: (§1)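 After an ice-cold PBS wash, cells were lysed in RIPA buffer (50 mM Tris pH 8.0) with protease and phosphatase inhibitors, and protein was quantified by BCA. Lysates were run on SDS-PAGE, transferred to PVDF and blocked in 5% milk/TBST. Phospho- and total proteins were probed by immunoblot with ECL detection; β-actin served as loading control.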

[2] = target: T1, Mast/stem cell growth factor receptor Kit; experiment: Inhibition of c-KIT mediated signaling pathways assessed as reduction in STAT3/5 phosphorylation at Y705/Y694 in human GIST882 cells at 0.03 to 10 uM measured after 2 hrs by immunoblotting; assay type: cell-based; method in brief: as §1
[3] = target: T2, BCR/ABL p210 fusion protein (Homo sapiens, UniProt A1Z199); experiment: Inhibition of BCR/ABL p210 fusion protein mediated signaling pathways assessed as reduction in Stat5 phosphorylation at Y694 in human K562 cells at 0.01 to 3 uM measured after 2 hrs by immunoblotting; assay type: cell-based; method in brief: as §1
[4] = target: T2, BCR/ABL p210 fusion protein; experiment: Inhibition of BCR/ABL p210 fusion protein mediated signaling pathways assessed as reduction in ERK phosphorylation at T202/Y204 in human K562 cells at 0.01 to 3 uM measured after 2 hrs by immunoblotting; assay type: cell-based; method in brief: as §1
[5] = target: Epithelial discoidin domain-containing receptor 1 (Homo sapiens, UniProt Q08345); details: BaF3
[6] = target: Tyrosine-protein kinase Lck (Homo sapiens, UniProt P06239); experiment: Inhibition of recombinant C-terminal His-tagged human LCK cytoplasmic domain expressed in baculovirus expression system assessed as residual activity at 1 uM measured after 1 hr by FRET based Z'Lyte assay relative to control
[7] = target: Platelet-derived growth factor receptor beta (Homo sapiens, UniProt P09619); experiment: Inhibition of recombinant His-tagged human PDGFR-beta cytoplasmic domain (558 to 1106 residues) expressed in baculovirus expression system assessed as residual activity at 1 uM by KINOMEscan binding assay relative to control
BaF3 [8] = experiment: Inhibition of BCR/ABL p210 fusion protein M356T mutant (unknown origin) expressed in BAF3 cells assessed as growth inhibition measured after 72 hrs by CellTiter-Glo or CCK8 assay; assay type: cell-based; details: Homo sapiens
Method in brief: (§2)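 BaF3 lines were made by retroviral transduction with kinase-fusion MSCV vectors packaged in HEK293T cells. Cells were selected with puromycin for 48 h, then selected again without IL-3 so growth depends on the introduced kinase. […] They were seeded at 1 to 2.5×10^4 cells/mL with compound dilutions and incubated 72 h. Viability was read by CellTiter-Glo luminescence or CCK-8 absorbance (450/655 nm), normalized to DMSO control; GI50 was curve-fitted from triplicate tests.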

[9] = target: T1, Mast/stem cell growth factor receptor Kit; experiment: Inhibition of c-KIT autophosphorylation at Y703 in human GISTT1 cells at 0.03 to 10 uM measured after 2 hrs by immunoblotting; assay type: cell-based; method in brief: as §1
[10] = target: T1, Mast/stem cell growth factor receptor Kit; experiment: Inhibition of c-KIT mediated signaling pathways assessed as reduction in S6 phosphorylation at S235/236 in human GISTT1 cells at 0.03 to 10 uM measured after 2 hrs by immunoblotting; assay type: cell-based; method in brief: as §1
[11] = target: Tyrosine-protein kinase Blk (Homo sapiens, UniProt P51451); experiment: Inhibition of full length recombinant His-tagged human BLK cytoplasmic domain expressed in baculovirus expression system measured after 1 hr by FRET based Z'Lyte assay
Method in brief: (§3)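 Z'-LYTE FRET biochemical kinase assay run by Invitrogen on selected kinases identified from binding profiling; IC50 from dose-response.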

[12] = Cell cycle arrest in human K562 cells assessed as accumulation at G0/G1 phase at 0.3 uM after 24 hrs by propidium iodide/RNase staining based flow cytometry; assay type: functional
Method in brief: (§4)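 Cells were exposed to serially diluted compound, then fixed in cold 70% ethanol overnight at -20 °C. They were stained with PI/RNase buffer for DNA-content cell-cycle analysis.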

[13] = Half life in Sprague-Dawley rat at 1 mg/kg, iv; assay type: ADME, organism-based; details: in vivo
Method in brief: (§5)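 Male Sprague-Dawley rats aged six to eight weeks were fasted overnight and then dosed iv or orally. Blood (~0.2 mL) was drawn from the jugular vein into heparin and kept on ice. Sampling was at 1 min to 8 h for iv and 5 min to 24 h for oral. Plasma was separated by centrifugation at 2-8 °C and stored at -80 °C until analysis.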

[14] = target: T2, BCR/ABL p210 fusion protein; experiment: Inhibition of BCR/ABL p210 fusion protein mediated signaling pathways assessed as reduction in ERK phosphorylation at T202/Y204 in human MEG01 cells at 0.01 to 3 uM measured after 2 hrs by immunoblotting; assay type: cell-based; details: MEG-01; method in brief: as §1
[15] = target: T1, Mast/stem cell growth factor receptor Kit; experiment: Inhibition of c-KIT mediated signaling pathways assessed as reduction in ERK1/2 phosphorylation at T202/Y204 in human GISTT1 cells at 0.03 to 10 uM measured after 2 hrs by immunoblotting; assay type: cell-based; method in brief: as §1
K562 = experiment: Anticancer activity against human K562 cells xenografted in nu/nu mouse assessed as reduction in tumor progression administered daily via oral gavage measured 28 days post compound treatment; assay type: functional, cell-based
Method in brief: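 Female nu/nu mice received ten million K562 cells subcutaneously in the right flank, in PBS mixed 1:1 with Matrigel. Daily oral gavage began at 200-400 mm³ tumor size, with 4 or 5 mice per group. Dosing was 25, 50 or 100 mg/kg/d or vehicle (0.5% methylcellulose/0.4% Tween80) for 28 days. Body weight and tumor size were normalized to initial values, and final tumor weight was recorded. Data are mean ± SEM.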

[16] = target: Platelet-derived growth factor receptor alpha (Homo sapiens) (UniProt P16234); experiment: Inhibition of Tel-fused PDGFR-alpha (unknown origin) expressed in BAF3 cells assessed as growth inhibition measured after 72 hrs by CellTiter-Glo or CCK8 assay; assay type: cell-based; method in brief: as §2
BaF3 [17] = experiment: Inhibition of BCR/ABL p210 fusion protein H369P mutant (unknown origin) expressed in BAF3 cells assessed as growth inhibition measured after 72 hrs by CellTiter-Glo or CCK8 assay; assay type: cell-based; details: Homo sapiens; method in brief: as §2
[18] = Cmax in Sprague-Dawley rat at 1 mg/kg, iv; assay type: ADME, organism-based; parameters: dose 1 mg/kg, route intravenous; details: in vivo; method in brief: as §5
[19] = target: Macrophage colony-stimulating factor 1 receptor (Homo sapiens, UniProt P07333); experiment: Inhibition of recombinant His-tagged human CSF1R cytoplasmic domain expressed in baculovirus expression system measured after 1 hr by FRET based Z'Lyte assay; method in brief: as §3
[20] = Cell cycle arrest in human KU812 cells assessed as accumulation at G0/G1 phase at 0.3 uM after 12 hrs by propidium iodide/RNase staining based flow cytometry; assay type: functional; method in brief: as §4
[21] = target: T1, Mast/stem cell growth factor receptor Kit; details: 1 uM
[22] = Cell cycle arrest in human KU812 cells assessed as accumulation at G0/G1 phase at 1 uM after 12 hrs by propidium iodide/RNase staining based flow cytometry; assay type: functional; method in brief: as §4
[23] = target: T1, Mast/stem cell growth factor receptor Kit; details: GISTT1, 1 uM
[24] = target: T1, Mast/stem cell growth factor receptor Kit; details: GISTT1, 1 uM; remark: listed apart in the source

T2 sequence (A1Z199 1-97): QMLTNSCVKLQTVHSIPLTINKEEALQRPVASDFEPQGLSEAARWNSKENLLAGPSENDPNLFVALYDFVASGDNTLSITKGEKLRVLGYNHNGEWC
T1 sequence (P10721 whole entry): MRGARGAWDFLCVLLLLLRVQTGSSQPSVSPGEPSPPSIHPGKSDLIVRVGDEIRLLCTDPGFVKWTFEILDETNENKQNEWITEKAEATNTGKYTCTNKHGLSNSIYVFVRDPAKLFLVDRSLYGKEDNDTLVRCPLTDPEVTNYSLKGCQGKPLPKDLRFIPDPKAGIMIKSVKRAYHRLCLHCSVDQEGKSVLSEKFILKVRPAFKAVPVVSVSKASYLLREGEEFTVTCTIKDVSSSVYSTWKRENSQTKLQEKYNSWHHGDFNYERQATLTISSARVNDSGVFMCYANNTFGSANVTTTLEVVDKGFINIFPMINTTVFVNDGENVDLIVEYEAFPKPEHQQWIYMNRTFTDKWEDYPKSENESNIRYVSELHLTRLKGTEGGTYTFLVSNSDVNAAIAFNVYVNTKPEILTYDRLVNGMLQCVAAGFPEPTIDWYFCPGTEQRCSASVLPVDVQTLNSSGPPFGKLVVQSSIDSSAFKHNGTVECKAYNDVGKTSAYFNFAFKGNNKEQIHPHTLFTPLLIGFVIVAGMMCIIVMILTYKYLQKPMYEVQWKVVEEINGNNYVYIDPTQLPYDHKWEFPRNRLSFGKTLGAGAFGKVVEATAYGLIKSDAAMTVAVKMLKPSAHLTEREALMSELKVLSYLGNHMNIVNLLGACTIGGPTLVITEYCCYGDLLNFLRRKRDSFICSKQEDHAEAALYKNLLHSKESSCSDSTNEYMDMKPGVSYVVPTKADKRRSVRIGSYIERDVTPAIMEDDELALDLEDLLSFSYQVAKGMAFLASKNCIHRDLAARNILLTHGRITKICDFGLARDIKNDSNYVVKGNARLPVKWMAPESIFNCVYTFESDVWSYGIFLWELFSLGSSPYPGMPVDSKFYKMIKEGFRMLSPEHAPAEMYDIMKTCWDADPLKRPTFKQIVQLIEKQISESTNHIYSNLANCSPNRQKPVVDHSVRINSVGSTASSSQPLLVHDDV
Chain of Platelet-derived growth factor receptor alpha (Homo sapiens) (P16234 whole entry, the tested form may be a part): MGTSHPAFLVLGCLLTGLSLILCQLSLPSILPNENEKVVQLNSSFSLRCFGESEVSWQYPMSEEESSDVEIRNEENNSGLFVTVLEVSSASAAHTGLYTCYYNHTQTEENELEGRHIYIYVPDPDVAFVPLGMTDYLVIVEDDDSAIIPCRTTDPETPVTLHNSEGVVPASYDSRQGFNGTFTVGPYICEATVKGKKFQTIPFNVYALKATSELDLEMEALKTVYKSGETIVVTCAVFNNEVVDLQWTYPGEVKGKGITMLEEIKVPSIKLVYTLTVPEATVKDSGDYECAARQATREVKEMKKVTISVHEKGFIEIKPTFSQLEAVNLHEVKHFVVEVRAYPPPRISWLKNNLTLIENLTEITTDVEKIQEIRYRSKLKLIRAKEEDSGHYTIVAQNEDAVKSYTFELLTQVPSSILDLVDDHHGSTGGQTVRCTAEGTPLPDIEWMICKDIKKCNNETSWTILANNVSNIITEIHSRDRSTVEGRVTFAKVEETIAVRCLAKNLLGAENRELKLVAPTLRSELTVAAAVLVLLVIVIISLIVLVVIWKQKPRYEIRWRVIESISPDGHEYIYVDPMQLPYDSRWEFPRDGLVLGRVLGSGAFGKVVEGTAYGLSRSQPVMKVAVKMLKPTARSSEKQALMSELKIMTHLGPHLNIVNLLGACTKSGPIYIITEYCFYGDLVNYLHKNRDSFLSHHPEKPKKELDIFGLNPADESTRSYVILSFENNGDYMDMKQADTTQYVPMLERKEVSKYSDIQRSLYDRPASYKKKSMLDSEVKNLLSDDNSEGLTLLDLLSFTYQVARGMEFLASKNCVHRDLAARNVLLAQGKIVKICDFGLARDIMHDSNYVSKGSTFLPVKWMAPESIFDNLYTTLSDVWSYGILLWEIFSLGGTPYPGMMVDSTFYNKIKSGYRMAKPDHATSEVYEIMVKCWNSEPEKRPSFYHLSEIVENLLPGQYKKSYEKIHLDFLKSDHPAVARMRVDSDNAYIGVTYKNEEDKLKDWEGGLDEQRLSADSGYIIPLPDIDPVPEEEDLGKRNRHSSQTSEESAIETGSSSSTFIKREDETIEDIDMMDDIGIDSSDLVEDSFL
Chain of Tyrosine-protein kinase Blk (P51451 whole entry, the tested form may be a part): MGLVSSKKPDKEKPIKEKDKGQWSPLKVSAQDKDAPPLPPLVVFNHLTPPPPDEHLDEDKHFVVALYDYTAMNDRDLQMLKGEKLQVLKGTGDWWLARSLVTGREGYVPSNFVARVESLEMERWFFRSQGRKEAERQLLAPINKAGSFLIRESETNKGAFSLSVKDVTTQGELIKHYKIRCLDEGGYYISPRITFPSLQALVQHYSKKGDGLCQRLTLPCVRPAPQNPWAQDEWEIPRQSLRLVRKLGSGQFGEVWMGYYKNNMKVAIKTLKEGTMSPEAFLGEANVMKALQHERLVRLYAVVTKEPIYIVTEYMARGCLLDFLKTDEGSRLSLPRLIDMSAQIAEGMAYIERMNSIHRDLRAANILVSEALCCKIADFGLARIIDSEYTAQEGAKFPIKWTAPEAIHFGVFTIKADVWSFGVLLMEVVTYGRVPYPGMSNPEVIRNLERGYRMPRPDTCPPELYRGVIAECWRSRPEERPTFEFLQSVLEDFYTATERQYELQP
Chain of Platelet-derived growth factor receptor beta (P09619 whole entry, the tested form may be a part): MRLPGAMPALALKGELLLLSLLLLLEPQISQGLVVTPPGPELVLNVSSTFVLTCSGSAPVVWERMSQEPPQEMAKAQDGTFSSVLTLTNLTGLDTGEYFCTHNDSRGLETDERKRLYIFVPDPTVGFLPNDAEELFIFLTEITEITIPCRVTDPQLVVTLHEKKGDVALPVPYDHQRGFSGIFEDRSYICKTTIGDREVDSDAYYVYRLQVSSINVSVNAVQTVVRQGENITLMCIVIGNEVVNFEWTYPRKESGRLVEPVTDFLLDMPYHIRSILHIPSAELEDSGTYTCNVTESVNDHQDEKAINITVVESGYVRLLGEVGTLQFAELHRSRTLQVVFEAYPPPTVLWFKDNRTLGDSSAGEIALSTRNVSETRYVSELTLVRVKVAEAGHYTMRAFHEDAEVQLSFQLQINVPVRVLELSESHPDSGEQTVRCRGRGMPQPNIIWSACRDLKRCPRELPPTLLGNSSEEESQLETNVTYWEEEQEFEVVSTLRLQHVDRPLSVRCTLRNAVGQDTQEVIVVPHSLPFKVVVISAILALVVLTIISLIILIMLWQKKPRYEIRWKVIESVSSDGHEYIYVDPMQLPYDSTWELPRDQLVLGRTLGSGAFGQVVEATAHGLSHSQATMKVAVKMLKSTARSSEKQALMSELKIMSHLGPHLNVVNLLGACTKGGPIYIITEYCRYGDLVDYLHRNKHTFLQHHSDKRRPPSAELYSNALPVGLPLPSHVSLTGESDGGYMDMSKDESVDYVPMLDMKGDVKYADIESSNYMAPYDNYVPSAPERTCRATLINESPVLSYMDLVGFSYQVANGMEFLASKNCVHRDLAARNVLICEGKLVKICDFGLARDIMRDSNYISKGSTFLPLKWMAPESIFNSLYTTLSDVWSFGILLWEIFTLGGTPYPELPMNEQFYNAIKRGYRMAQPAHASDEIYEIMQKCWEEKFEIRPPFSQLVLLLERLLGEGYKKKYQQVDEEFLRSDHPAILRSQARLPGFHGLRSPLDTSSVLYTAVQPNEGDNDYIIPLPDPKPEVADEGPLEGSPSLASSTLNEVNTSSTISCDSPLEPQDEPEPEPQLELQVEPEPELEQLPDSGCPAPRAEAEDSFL
Chain of Tyrosine-protein kinase Lck (P06239 2-509 limits assumed): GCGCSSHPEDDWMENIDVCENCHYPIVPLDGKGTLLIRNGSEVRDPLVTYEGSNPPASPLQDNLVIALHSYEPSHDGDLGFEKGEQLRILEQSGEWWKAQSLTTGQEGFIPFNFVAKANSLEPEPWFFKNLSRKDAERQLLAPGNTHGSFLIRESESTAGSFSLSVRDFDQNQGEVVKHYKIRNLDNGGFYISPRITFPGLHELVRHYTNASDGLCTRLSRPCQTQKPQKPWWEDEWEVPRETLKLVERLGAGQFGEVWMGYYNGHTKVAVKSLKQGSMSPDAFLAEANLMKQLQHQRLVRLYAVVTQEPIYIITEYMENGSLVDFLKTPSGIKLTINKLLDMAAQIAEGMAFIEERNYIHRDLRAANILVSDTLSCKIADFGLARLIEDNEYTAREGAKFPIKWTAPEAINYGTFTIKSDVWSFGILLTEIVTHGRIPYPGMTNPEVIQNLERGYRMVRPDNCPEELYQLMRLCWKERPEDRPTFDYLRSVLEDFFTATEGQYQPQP

- inhibition [1]: Active
- inhibition [2]: Active
- inhibition [3]: Active
- inhibition [4]: Active
- GI50 [5]: 9770 nM
- Activity [6]: 0.55%
- Activity [7]: 0.3%
- GI50 (BaF3 [8]): 270 nM
- inhibition [9]: Active
- inhibition [10]: Active
- IC50 [11]: 81 nM
- half-life [13]: 2.47 h
- inhibition [14]: Active
- inhibition [15]: Active
- GI50 [16]: 12 nM
- GI50 (BaF3 [17]): 980 nM
- Cmax [18]: 825 ng/mL
- IC50 [19]: 227 nM
SMILES: Cc1ccc(C(=O)N2CCC(Oc3cc(NC(=O)c4ccc(CN5CCN(C)CC5)c(C(F)(F)F)c4)ccc3C)CC2)cn1
- Activity [12]: Active
- TGI (K562): Dose-dependent effect
- Activity [20]: Active

- inhibition [21]: Active
- inhibition [23]: Active
- inhibition [24]: Active
SMILES: Cc1ccc(NC(=O)c2ccc(CN3CCN(C)CC3)cc2)cc1Nc1nccc(-c2cccnc2)n1 [IMATINIB]
- Activity [22]: Active

Reference: ChEMBL document CHEMBL3877303 (J Med Chem, 2017)
